Test results as given in ChEMBL document CHEMBL4002619, “Targeting Type 2 Diabetes with C-Glucosyl Dihydrochalcones as Selective Sodium Glucose Co-Transporter 2 (SGLT2) Inhibitors: Synthesis and Biological Evaluation” (J Med Chem, 2017).
Active and inactive are the calls of the source. No cut-off for these calls is given here.

What was measured:
Format in all cases: cell-based
HEK293 = assay: Cytotoxicity in HEK293 cells assessed as cell viability at 100 uM measured after 20 to 24 hrs by Cell-Titer Blue fluorescence assay; settings: human, hek293, 100 µM
In short: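 HEK293 cells (DMEM, 10% FBS, 37 °C, 5% CO2) seeded 2.0 × 10^4 cells/well 24 h before; compound at 100 µM in triplicate, 20-24 h at 37 °C; CellTiter-Blue 4 h at 37 °C; fluorescence ex 560/em 590 nm; viability as treated/untreated fluorescence ratio, %. DMSO-treated wells run alongside. Mean ± SD of three independent experiments.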

[1] = target: T1, Sodium/glucose cotransporter 2 (Homo sapiens) (UniProt P31639); assay: Inhibition of human SGLT2 expressed in HEK293 cells assessed as reduction in 2-deoxyglucose uptake at 100 uM pretreated for 10 mins followed by 2-deoxyglucose addition in presence of sodium buffer measured after 1 hr by resazurin dye based fluorescence assay
T1 sequence (whole entry): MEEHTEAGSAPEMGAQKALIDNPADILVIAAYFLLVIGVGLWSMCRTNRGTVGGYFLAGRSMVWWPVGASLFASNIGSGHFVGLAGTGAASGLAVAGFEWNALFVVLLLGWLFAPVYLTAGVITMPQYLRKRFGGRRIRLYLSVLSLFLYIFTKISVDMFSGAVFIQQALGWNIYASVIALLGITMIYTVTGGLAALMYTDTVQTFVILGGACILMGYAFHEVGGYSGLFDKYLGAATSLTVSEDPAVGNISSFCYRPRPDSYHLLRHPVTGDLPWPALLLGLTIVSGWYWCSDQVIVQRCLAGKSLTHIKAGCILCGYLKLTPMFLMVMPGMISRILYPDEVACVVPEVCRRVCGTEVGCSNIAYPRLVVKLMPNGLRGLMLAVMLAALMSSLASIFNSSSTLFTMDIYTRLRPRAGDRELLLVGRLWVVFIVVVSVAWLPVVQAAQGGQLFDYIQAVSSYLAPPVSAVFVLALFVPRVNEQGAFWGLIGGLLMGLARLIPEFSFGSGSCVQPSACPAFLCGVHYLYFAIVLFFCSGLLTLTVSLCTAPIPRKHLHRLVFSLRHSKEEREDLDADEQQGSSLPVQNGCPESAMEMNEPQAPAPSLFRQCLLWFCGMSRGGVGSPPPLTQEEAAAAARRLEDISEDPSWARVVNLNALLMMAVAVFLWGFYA
In short: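 Stably transfected HEK293 expressing human SGLT2 (pCMV6-Neo, G418-selected), 2.0 × 10^4 cells/well, 24 h; 1 h preincubation in KRPH buffer at 37 °C; compound 100 µM; 2-deoxyglucose 1 mM, 1 h at 37 °C; NaOH lysis at 80-85 °C, neutralised; enzymatic cycling (G6PDH, NADP+, diaphorase, 10 µM resazurin, pH 8.2) 15-20 h; fluorescence ex 560/em 590 nm. Mean ± SD, three independent experiments.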

[2] = target: T2, Sodium/glucose cotransporter 1 (Homo sapiens, UniProt P13866); assay: Inhibition of human SGLT1 expressed in HEK293 cells assessed as reduction in 2-deoxyglucose uptake at 100 uM pretreated for 10 mins followed by 2-deoxyglucose addition in presence of sodium buffer measured after 1 hr by resazurin dye based fluorescence assay; settings: hek293, 1 h
T2 sequence (P13866 whole entry): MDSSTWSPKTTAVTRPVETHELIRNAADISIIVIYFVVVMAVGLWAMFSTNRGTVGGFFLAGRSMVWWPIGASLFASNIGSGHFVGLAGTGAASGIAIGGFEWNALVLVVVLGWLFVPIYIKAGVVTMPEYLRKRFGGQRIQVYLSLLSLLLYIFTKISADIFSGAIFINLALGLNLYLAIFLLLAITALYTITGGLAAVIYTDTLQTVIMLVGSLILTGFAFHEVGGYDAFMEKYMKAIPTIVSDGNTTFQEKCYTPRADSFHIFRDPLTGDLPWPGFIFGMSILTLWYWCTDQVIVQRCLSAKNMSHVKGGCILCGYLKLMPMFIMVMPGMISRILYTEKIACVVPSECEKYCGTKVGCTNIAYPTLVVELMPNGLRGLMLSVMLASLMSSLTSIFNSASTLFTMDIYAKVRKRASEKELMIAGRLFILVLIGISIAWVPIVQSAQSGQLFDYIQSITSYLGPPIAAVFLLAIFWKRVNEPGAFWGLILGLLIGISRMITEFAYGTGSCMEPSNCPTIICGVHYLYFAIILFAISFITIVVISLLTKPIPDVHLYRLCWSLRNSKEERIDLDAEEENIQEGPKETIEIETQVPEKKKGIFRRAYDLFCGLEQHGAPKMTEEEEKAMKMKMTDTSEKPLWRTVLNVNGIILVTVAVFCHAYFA

[3] = Inhibition of GLUT in HEK293 cells assessed as reduction in 2-deoxyglucose uptake at 100 uM pretreated for 10 mins followed by 2-deoxyglucose addition in presence of choline buffer measured after 1 hr by resazurin dye based fluorescence assay; settings: human
In short: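 SGLT1 and SGLT2 stable HEK293 lines (G418-selected) assayed in sodium-free buffer, NaCl replaced by choline chloride; compounds at 100 µM; phlorizin and cytochalasin B as controls. 2-deoxyglucose 1 mM, 1 h at 37 °C; lysis in 0.1 M NaOH, 80-85 °C 40 min, neutralised; G6PDH/NADP+/diaphorase/resazurin cycling 15-20 h at 37 °C; resorufin fluorescence ex 560/em 590 nm.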

[4] = target: T3, Sodium/glucose cotransporter 2 (Homo sapiens, UniProt P31639); assay: Inhibition of human SGLT2 expressed in HEK293 cells assessed as reduction in 2-deoxyglucose uptake pretreated for 10 mins followed by 2-deoxyglucose addition in presence of sodium buffer measured after 1 hr by resazurin dye based fluorescence assay
T3 sequence (P31639 whole entry): T1 sequence (whole entry)

O=C(CCc1ccc(O)cc1)c1c(O)cc(O)cc1O[C@@H]1O[C@H](CO)[C@@H](O)[C@H](O)[C@H]1O [PHLORIZIN]
Activity (HEK293): Non-Toxic | inhibition [1]: Active

Cc1ccc(/C=C/C(=O)c2c(O)cc(O)cc2O)cc1
Activity (HEK293): Non-Toxic | inhibition (INH) [2]: Active | inhibition [1]: Active | inhibition (INH) [3]: Active | IC50 [4]: 34.1 µM

O=C(/C=C/c1ccc(OCc2ccccc2)cc1)c1c(O)cc(O)cc1O
Activity (HEK293): Non-Toxic | inhibition (INH) [2]: Active | inhibition [1]: Active | inhibition (INH) [3]: Active | IC50 [4]: 22.7 µM

CCOc1ccc(CCC(=O)c2c(O)cc(O)c([C@@H]3O[C@H](CO)[C@@H](O)[C@H](O)[C@H]3O)c2O)cc1
Activity (HEK293): Non-Toxic | inhibition (INH) [2]: Active | inhibition [1]: Active | inhibition (INH) [3]: Not Active | IC50 [4]: 0.0217 µM

O=C(CCc1ccc(F)cc1)c1c(O)cc(O)c([C@@H]2O[C@H](CO)[C@@H](O)[C@H](O)[C@H]2O)c1O
Activity (HEK293): Non-Toxic | inhibition (INH) [2]: Active | inhibition [1]: Active | inhibition (INH) [3]: Not Active | IC50 [4]: 0.0091 µM

COc1ccc(CCC(=O)c2c(O)cc(O)c([C@@H]3O[C@H](CO)[C@@H](O)[C@H](O)[C@H]3O)c2O)cc1
Activity (HEK293): Non-Toxic | inhibition (INH) [2]: Active | inhibition [1]: Active | inhibition (INH) [3]: Not Active | IC50 [4]: 0.0213 µM

O=C(CCc1ccc(O)cc1)c1c(O)cc(O)cc1O [PHLORETIN]
Activity (HEK293): Non-Toxic | inhibition [1]: Active | inhibition (INH) [3]: Active | IC50 [4]: 18.3 µM

CCCOc1ccc(CCC(=O)c2c(O)cc(O)cc2O)cc1
Activity (HEK293): Non-Toxic | inhibition (INH) [2]: Active | inhibition [1]: Active | inhibition (INH) [3]: Active | IC50 [4]: 16.4 µM

COc1ccc(CCC(=O)c2c(O)cc(O)cc2O)cc1
Activity (HEK293): Non-Toxic | inhibition (INH) [2]: Active | inhibition [1]: Active | inhibition (INH) [3]: Active | IC50 [4]: 18.7 µM

C=CCOc1ccc(/C=C/C(=O)c2c(O)cc(O)cc2O)cc1
Activity (HEK293): Non-Toxic | inhibition (INH) [2]: Active | inhibition [1]: Active | inhibition (INH) [3]: Active | IC50 [4]: 26.2 µM

CCOc1ccc(CCC(=O)c2c(O)cc(O)cc2O)cc1
Activity (HEK293): Non-Toxic | inhibition (INH) [2]: Active | inhibition [1]: Active | inhibition (INH) [3]: Active | IC50 [4]: 16.7 µM

Cc1ccc(CCC(=O)c2c(O)cc(O)cc2O)cc1
Activity (HEK293): Non-Toxic | inhibition (INH) [2]: Active | inhibition [1]: Active | inhibition (INH) [3]: Active | IC50 [4]: 18 µM

CCOc1ccc(/C=C/C(=O)c2c(O)cc(O)cc2O)cc1
Activity (HEK293): Non-Toxic | inhibition (INH) [2]: Active | inhibition [1]: Active | inhibition (INH) [3]: Active | IC50 [4]: 26 µM

O=C(/C=C/c1ccc(Br)cc1)c1c(O)cc(O)cc1O [4-BROMO-2',4',6'-TRIHYDROXYCHALCONE]
Activity (HEK293): Non-Toxic | inhibition (INH) [2]: Active | inhibition [1]: Active | inhibition (INH) [3]: Active | IC50 [4]: 23.5 µM

O=C(CCc1ccc(O)cc1)c1c(O)cc(O)c([C@@H]2O[C@H](CO)[C@@H](O)[C@H](O)[C@H]2O)c1O
Activity (HEK293): Non-Toxic | inhibition (INH) [2]: Active | inhibition [1]: Active | inhibition (INH) [3]: Not Active | IC50 [4]: 0.0119 µM

COc1ccc(/C=C/C(=O)c2c(O)cc(O)cc2O)cc1 [4-METHOXYL-2',4',6'-TRIHYDROXYCHALCONE]
Activity (HEK293): Non-Toxic | inhibition (INH) [2]: Active | inhibition [1]: Active | inhibition (INH) [3]: Active | IC50 [4]: 18.2 µM

O=C(CCc1ccc(F)cc1)c1c(O)cc(O)cc1O
Activity (HEK293): Non-Toxic | inhibition (INH) [2]: Active | inhibition [1]: Active | inhibition (INH) [3]: Active | IC50 [4]: 15.8 µM

CCOc1ccc(Cc2cc([C@@H]3O[C@H](CO)[C@@H](O)[C@H](O)[C@H]3O)ccc2Cl)cc1 [DAPAGLIFLOZIN]
inhibition (INH) [2]: Active | inhibition [1]: Active

O=C(CCc1ccccc1)c1c(O)cc(O)c([C@@H]2O[C@H](CO)[C@@H](O)[C@H](O)[C@H]2O)c1O
Activity (HEK293): Non-Toxic | inhibition (INH) [2]: Active | inhibition [1]: Active | inhibition (INH) [3]: Not Active | IC50 [4]: 0.0198 µM

CCCOc1ccc(CCC(=O)c2c(O)cc(O)c([C@@H]3O[C@H](CO)[C@@H](O)[C@H](O)[C@H]3O)c2O)cc1
Activity (HEK293): Non-Toxic | inhibition (INH) [2]: Active | inhibition [1]: Active | inhibition (INH) [3]: Not Active | IC50 [4]: 0.0227 µM

O=C(CCc1ccccc1)c1c(O)cc(O)cc1O
Activity (HEK293): Non-Toxic | inhibition (INH) [2]: Active | inhibition [1]: Active | inhibition (INH) [3]: Active | IC50 [4]: 14.7 µM

O=C(/C=C/c1ccccc1)c1c(O)cc(O)cc1O [2',4',6-TRIHYDROXYCHALCONE]
inhibition [1]: Active
